Article PMC8548355 (Medicinal Chemistry Research, 2021)
Values after ≈ are worked out from the molar mass of the structure shown.

Experiments:
A. baumannii BAA 1605 = test: MIC by broth microdilution against A. baumannii BAA 1605; assay type: cell-based; details: Acinetobacter baumannii, BAA1605, read-out: MIC against A. baumannii BAA 1605
S. aureus ATCC 29213 [1] = test: MIC by broth microdilution against S. aureus ATCC 29213; assay type: cell-based, Staphylococcus aureus; details: Staphylococcus aureus, ATCC29213, read-out: MIC against S. aureus ATCC 29213, broth microdilution, 37 °C, 16–18 h
K. pneumoniae BAA 1705 = test: MIC by broth microdilution against K. pneumoniae BAA 1705; assay type: cell-based; details: Klebsiella pneumoniae, BAA1705, read-out: MIC against K. pneumoniae BAA 1705
E. coli ATCC 25922 = test: MIC by broth microdilution against E. coli ATCC 25922; assay type: cell-based; details: Escherichia coli, ATCC25922, read-out: MIC against E. coli ATCC 25922
Vero cells (ATCC CCL-81) = test: Cell cytotoxicity assay; assay type: cell-based; details: CC50 Vero cells / MIC S. aureus ATCC 29213
MRSA NRS 10194 = test: MIC against clinical MRSA isolate NRS 10194; assay type: cell-based; details: Staphylococcus aureus, MRSA|NRS10194, read-out: MIC against MRSA NRS 10194
S. aureus ATCC 29213 [2] = test: Time–kill kinetics; assay type: cell-based, Staphylococcus aureus; details: 24 h; for cfu reduction in time–kill kinetics: 10× MIC
How it was run: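 Bacteria diluted to ~10^6 cfu/mL and exposed to test compound at 1× and 10× MIC, with controls, at 37 °C for 24 h. Samples taken at 1, 6 and 24 h, serially diluted ten-fold in PBS, and spread on MHA. Plates incubated at 37 °C for 24 h and colonies counted. Surviving cfu/mL plotted against time with and without compound.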

VRSA VRS 1 = test: MIC against clinical VRSA isolate VRS 1; assay type: cell-based; details: Staphylococcus aureus, read-out: MIC against VRSA VRS 1
S. aureus ATCC 29213 [3] = test: Drug interaction of 22 with FDA-approved drugs, checkerboard method; assay type: cell-based, Staphylococcus aureus; details: for MIC: Staphylococcus aureus, ATCC29213, 24 h, read-out: MIC (drug alone); for MIC of drug in the presence of “22” “B”: S. aureus ATCC 29213, checkerboard, in combination with 22; for Inference (drug interaction): combination of 22 with the drug, S. aureus ATCC 29213
MRSA NRS 10191 = test: MIC against clinical MRSA isolate NRS 10191; assay type: cell-based; details: Staphylococcus aureus, MRSA|NRS10191, read-out: MIC against MRSA NRS 10191
[4] = tested on: S. aureus ATCC 29213 pre-formed biofilm; test: Activity against pre-formed S. aureus biofilm; assay type: cell-based, Staphylococcus aureus; details: 10× MIC, 24 h treatment, S. aureus ATCC 29213, compared to comparators
How it was run: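 Overnight culture in 1% TSB, shaken at 180 RPM at 37 °C, diluted 1:100 in fresh TSB. Biofilm grown statically for 48 h at 37 °C under an adhesive foil lid for low oxygen. Planktonic cells removed with three PBS (pH 7.4) rinses. Refilled with TSB containing test compound, 24 h at 37 °C. Washed, heat-fixed at 60 °C for 1 h, stained with 0.06% crystal violet for 10 min, eluted with 30% acetic acid, absorbance read at 600 nm.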

MRSA NRS 10119 = test: MIC against clinical MRSA isolate NRS 10119; assay type: cell-based; details: Staphylococcus aureus, MRSA|NRS10119, read-out: MIC against MRSA NRS 10119
MRSA NRS 10129 = test: MIC against clinical MRSA isolate NRS 10129; assay type: cell-based; details: Staphylococcus aureus, MRSA|NRS10129, read-out: MIC against MRSA NRS 10129
VRSA VRS 4 = test: MIC against clinical VRSA isolate VRS 4; assay type: cell-based; details: Staphylococcus aureus, read-out: MIC against VRSA VRS 4
MRSA NRS 10192 = test: MIC against clinical MRSA isolate NRS 10192; assay type: cell-based; details: Staphylococcus aureus, MRSA|NRS10192, read-out: MIC against MRSA NRS 10192
MRSA NRS 10100 = test: MIC against clinical MRSA isolate NRS 10100; assay type: cell-based; details: Staphylococcus aureus, MRSA|NRS10100, read-out: MIC against MRSA NRS 10100
MRSA NRS 10186 = test: MIC against clinical MRSA isolate NRS 10186; assay type: cell-based; details: Staphylococcus aureus, MRSA|NRS10186, read-out: MIC against MRSA NRS 10186
MRSA NRS 10198 = test: MIC against clinical MRSA isolate NRS 10198; assay type: cell-based; details: Staphylococcus aureus, MRSA|NRS10198, read-out: MIC against MRSA NRS 10198
[5] = tested on: clinical MDR S. aureus isolates (MRSA and VRSA); test: MIC against clinical MDR S. aureus isolates, whole panel; assay type: cell-based, Staphylococcus aureus; details: nine MRSA and three VRSA strains
MRSA NRS 10193 = test: MIC against clinical MRSA isolate NRS 10193; assay type: cell-based; details: Staphylococcus aureus, MRSA|NRS10193, read-out: MIC against MRSA NRS 10193
VRSA VRS 12 = test: MIC against clinical VRSA isolate VRS 12; assay type: cell-based; details: Staphylococcus aureus, read-out: MIC against VRSA VRS 12
S. aureus = details: similar activity to 20–23; cited from earlier work

Compound	MIC (A. baumannii BAA 1605) [µg/mL]	MIC (S. aureus ATCC 29213 [1]) [µg/mL]	MIC (K. pneumoniae BAA 1705) [µg/mL]	MIC (E. coli ATCC 25922) [µg/mL]	Selectivity index with respect to S. aureus ATCC 29213 (SI) (Vero cells (ATCC CCL-81))	MIC (MRSA NRS 10194) [µg/mL]	MIC (VRSA VRS 1) [µg/mL]	MIC (S. aureus ATCC 29213 [3]) [µg/mL]	MIC (MRSA NRS 10191) [µg/mL]	MIC (MRSA NRS 10119) [µg/mL]	MIC (MRSA NRS 10129) [µg/mL]	MIC (VRSA VRS 4) [µg/mL]	MIC (MRSA NRS 10192) [µg/mL]	MIC (MRSA NRS 10100) [µg/mL]	MIC (MRSA NRS 10186) [µg/mL]	MIC (MRSA NRS 10198) [µg/mL]	MIC (MRSA NRS 10193) [µg/mL]	MIC (VRSA VRS 12) [µg/mL]	other results
O=C(Nc1ccc(Br)c(C(F)(F)F)c1)c1ccccc1O [Compound 21, N-(4ʹ-bromo-3ʹ-(trifluoromethyl)phenyl)-2-hydroxybenzamide]	> 64	0.5 (≈ 1.39 µM)	> 64	> 64	<10														
O=C(Nc1ccc(Br)c(C(F)(F)F)c1)c1cc(Cl)ccc1O [Compound 22, 5-Chloro-N-(4ʹ-bromo-3ʹ-(trifluoromethyl)phenyl)-2-hydroxybenzamide]	> 64	0.25 (≈ 0.634 µM)	> 64	> 64		0.0625 (≈ 0.158 µM)	0.0312 (≈ 0.0791 µM)	0.5	0.0625 (≈ 0.158 µM)	0.0312 (≈ 0.0791 µM)	0.0625 (≈ 0.158 µM)	0.0625 (≈ 0.158 µM)	0.0312 (≈ 0.0791 µM)	0.0625 (≈ 0.158 µM)	0.0625 (≈ 0.158 µM)	0.0625 (≈ 0.158 µM)	0.0625 (≈ 0.158 µM)	0.0625 (≈ 0.158 µM)	Type of killing in time–kill kinetics (in words) (S. aureus ATCC 29213 [2]; 1× and 10× MIC): concentration-dependent bactericidal activity; cfu reduction in time–kill kinetics (S. aureus ATCC 29213 [2]): ~ 8 log10 cfu/mL; Reduction in pre-formed biofilm [4]: more significant reduction (P < 0.0005); MIC against MRSA and VRSA isolates (range over the panel) [5]: 0.031 to 0.062 µg/mL
O=C(Nc1cccc(C(F)(F)F)c1)c1cc(Cl)ccc1O [Compound 23, 5-Chloro-N-(3ʹ-(trifluoromethyl)phenyl)-2-hydroxybenzamide]	> 64	0.5 (≈ 1.58 µM)	> 64	> 64	<10														
O=C(Nc1ccc(Br)cc1)c1cc(Cl)ccc1O [Compound 25, 5-Chloro-N-(4ʹ-bromophenyl)-2-hydroxybenzamide]	> 64	0.5 (≈ 1.53 µM)	> 64	> 64		0.5 (≈ 1.53 µM)	0.5 (≈ 1.53 µM)		0.5 (≈ 1.53 µM)	0.25 (≈ 0.766 µM)	0.5 (≈ 1.53 µM)	0.5 (≈ 1.53 µM)	0.5 (≈ 1.53 µM)	0.5 (≈ 1.53 µM)	0.5 (≈ 1.53 µM)	0.5 (≈ 1.53 µM)	0.5 (≈ 1.53 µM)	0.5 (≈ 1.53 µM)	MIC against MRSA and VRSA isolates (range over the panel) [5]: 0.25 to 0.5 µg/mL
O=C(Nc1cc(C(F)(F)F)cc(C(F)(F)F)c1)c1cc(Cl)ccc1O [IMD0354, N-[3,5-Bis(trifluoromethyl)phenyl]-5-chloro-2-hydroxybenzamide]																			MIC (reported) (S. aureus): 0.25 µg/mL (≈ 0.652 µM)
C[C@H]1COc2c(N3CCN(C)CC3)c(F)cc3c(=O)c(C(=O)O)cn1c23 [Levofloxacin, reference compound]	8 (≈ 22.1 µM)	0.25 (≈ 0.692 µM)	64 (≈ 177 µM)	0.0156 (≈ 0.0432 µM)	>400	0.125 (≈ 0.346 µM)	64 (≈ 177 µM)	0.25	16 (≈ 44.3 µM)	16 (≈ 44.3 µM)	0.25 (≈ 0.692 µM)	> 64	8 (≈ 22.1 µM)	0.25 (≈ 0.692 µM)	8 (≈ 22.1 µM)	32 (≈ 88.6 µM)	32 (≈ 88.6 µM)	32 (≈ 88.6 µM)	MIC of drug in the presence of “22” “B” (S. aureus ATCC 29213 [3]): 0.25 µg/mL; Inference (drug interaction) (S. aureus ATCC 29213 [3]): No interaction
CN[C@H](CC(C)C)C(=O)N[C@H]1C(=O)N[C@@H](CC(N)=O)C(=O)N[C@H]2C(=O)N[C@H]3C(=O)N[C@H](C(=O)N[C@H](C(=O)O)c4cc(O)cc(O)c4-c4cc3ccc4O)[C@H](O)c3ccc(c(Cl)c3)Oc3cc2cc(c3O[C@@H]2O[C@H](CO)[C@@H](O)[C@H](O)[C@H]2O[C@H]2C[C@](C)(N)[C@H](O)[C@H](C)O2)Oc2ccc(cc2Cl)[C@H]1O [Vancomycin, reference compound]						1 (≈ 0.69 µM)	> 64	1	2 (≈ 1.38 µM)	2 (≈ 1.38 µM)	1 (≈ 0.69 µM)	> 64	2 (≈ 1.38 µM)	2 (≈ 1.38 µM)	1 (≈ 0.69 µM)	2 (≈ 1.38 µM)	2 (≈ 1.38 µM)	> 64	cfu reduction in time–kill kinetics (S. aureus ATCC 29213 [2]): ~ 9 log10 cfu/mL; MIC of drug in the presence of “22” “B” (S. aureus ATCC 29213 [3]): 0.5 µg/mL; Inference (drug interaction) (S. aureus ATCC 29213 [3]): No interaction
